Results from different studies.
Protocols differ between the studies behind these lines.
LRRK2: Leucine-rich repeat serine/threonine-protein kinase 2 (LRRK2, Homo sapiens, UniProt Q5S007)
LRRK2 G2019S: Leucine-rich repeat serine/threonine-protein kinase 2 (LRRK2, Homo sapiens, UniProt Q5S007, G2019S)

SMILES | target | read-out | action | technique | concentration | endpoint | result
Cc1ccc(NC(=O)c2ccc(CN3CCN(C)CC3)cc2)cc1Nc1nc(-c2cccnc2)cs1 | LRRK2 | cell-free assay | – | – | 0.5 µM | remaining signal | 107%
CN([C@@H]1CCc2c(CC(=O)O)c3cc(S(C)(=O)=O)ccc3n2C1)S(=O)(=O)c1ccc(F)cc1 | LRRK2 | cell-free assay | – | competition with immobilised ligand | 1 µM | remaining binding | 100%
CN(C)C1CCN(CC#Cc2nn(C3CCCC3)c3nc(NCc4ccccc4)ncc23)C1 (stereo not drawn) | LRRK2 | enzyme activity | inhibitor | FRET | 0.1 µM | inhibition | -1%
O=C(NCc1ncc(C(F)(F)F)cc1Cl)c1ccc2c(c1)C1(CCS(=O)(=O)CC1)[C@H](C1CC1)N2S(=O)(=O)c1ccc(F)cc1 | LRRK2 G2019S | cell-free assay | – | competition with immobilised ligand | 1 µM | remaining binding | 100%
COc1cc(-c2cc(-c3ccc(N4CCNCC4)cc3)cnc2N)cc(OC)c1OC | LRRK2 | enzyme activity | inhibitor | – | 0.1 µM | inhibition | 6%
COc1cc(-c2cn(C3CCc4c(F)cccc4N(CC(F)(F)F)C3=O)nn2)ccc1-n1cnc(C)c1 (stereo not drawn) | LRRK2 G2019S | cell-free assay | – | competition with immobilised ligand | 1 µM | remaining binding | 100%
CC(C)(C)c1nc(-c2cccc(NS(=O)(=O)c3c(F)cccc3F)c2F)c(-c2ccnc(N)n2)s1 | LRRK2 | enzyme activity | inhibitor | radiometric | 1 µM | remaining activity | 102%
O=C(Nc1cnn(-c2csc(C(=O)NC3COC3)c2)c1)Nc1ccccc1Cl | LRRK2 | enzyme activity | inhibitor | – | 5 µM | remaining activity | 88.2%
O=C(O)[C@H]1[C@H](Cn2nnc3ccccc3c2=O)CC[C@@H]1C(=O)c1ccc(OCCC2CCOCC2)cc1 | LRRK2 G2019S | cell-free assay | – | competition with immobilised ligand | 1 µM | remaining binding | 100%
CC(C)(O)[C@H]1CC[C@H](Nc2ccc3ncc(-c4cccc(C(F)(F)F)c4)n3n2)CC1 | LRRK2 | enzyme activity | inhibitor | – | 1 µM | remaining activity | 66.1%
Cc1ccc(C(=O)Nc2ccc(CN3CCN(C)CC3)c(C(F)(F)F)c2)cc1C#Cc1cnc2cccnn12 | LRRK2 G2019S | enzyme activity | inhibitor | – | 23.5 nM | remaining activity | 99%
CN1CC(Oc2cnc(C#N)cc2-c2ccn3nc(NC(=O)C4CC4)cc3c2)C1 | LRRK2 | enzyme activity | inhibitor | – | 1 µM | inhibition | -19%
O=C1NC(=O)c2cc(Nc3ccc(F)cc3)c(Nc3ccc(F)cc3)cc21 | LRRK2 | cell-free assay | – | – | 0.5 µM | remaining signal | 99.8%
COc1cc2nccc(Oc3ccc(NC(=O)c4c5n(n(-c6ccc(F)cc6)c4=O)CCCC5)cc3)c2cc1OC | LRRK2 | enzyme activity | inhibitor | – | 0.1 µM | inhibition | 0%
Cc1ccc(Nc2nccc(N(C)c3ccc4c(C)n(C)nc4c3)n2)cc1S(N)(=O)=O | LRRK2 | enzyme activity | inhibitor | – | 0.5 µM | remaining activity | 109%
Cc1ccc(NC(=O)c2ccc(C)c(C(F)(F)F)c2)cc1C#Cc1nn(C2CCC(O)CC2)c2ncnc(N)c12 (stereo not drawn) | LRRK2 | cell-free assay | – | – | 10 µM | remaining signal | 15%
NS(=O)(=O)c1cc(NC(=O)C2(c3ccccc3Cl)CC2)ccc1Oc1cccc(Cl)c1 | LRRK2 G2019S | cell-free assay | – | competition with immobilised ligand | 1 µM | remaining binding | 100%
Nc1ncnc2occ(-c3ccc(NC(=O)Nc4cc(C(F)(F)F)ccc4F)cc3)c12 | LRRK2 | cell-free assay | inhibitor | – | 20 µM | remaining signal | 5.2%
